Tests used:
L6 = test: Cytotoxicity against rat L6 cells assessed as reduction in cell viability incubated for 70 hrs by resazurin staining based inverted microscopic analysis; details: L6, 70 h
Summary of the method: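 Rat L-6 skeletal myoblast line; racemates tested unless stated.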

[1] = Selectivity index, ratio of IC50 for cytotoxicity against rat L6 cells to IC50 for antileishmanial activity against Leishmania donovani MHOM/ET/67/L82 amastigotes; type: toxicity, cell-based; details: for selectivity ratio: read-out: Ratio IC50
Leishmania donovani = test: Antileishmanial activity against Leishmania donovani MHOM/ET/67/L82 amastigotes assessed as growth inhibition incubated for 70 hrs by resazurin based inverted microscopic analysis; type: functional, organism-based
Summary of the method: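 Axenic L. donovani amastigotes (MHOM/ET/67/L82); racemates tested unless stated; miltefosine as positive control. Some values come from a separate run and were rescaled by that run's relative miltefosine IC50.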

[2] = Leishmania donovani, MHOM/ET/67/L82, 70 h

SMILES | IC50 (L6) [µM] | selectivity ratio [1] | IC50 (Leishmania donovani; [2]) [µM] | Ratio IC50 [1] | IC50 (Leishmania donovani) [µM]
CC(C)OC(=O)/C=C/c1cc(O)c2c(c1)[C@@H](C(=O)OC(C)C)[C@H](c1ccc(O)c(O)c1)O2 | 10.6 | 16.4 | 0.65 | – | –
CC(C)OC(=O)/C=C/c1cc(O)c2c(c1)[C@H](C(=O)OC(C)C)[C@@H](c1ccc(O)c(O)c1)O2 | – | – | – | 19.3 | 0.53
COC(=O)/C=C/c1cc(O)c2c(c1)[C@H](C(=O)OC)[C@@H](c1ccc(O)c(O)c1)O2 (racemic) | 0.37 | 0.03 | 12.6 | – | –
COC(=O)/C=C/c1ccc2c(c1)[C@H](C(=O)OC)[C@@H](c1ccc(O)cc1)O2 (racemic) | 23.2 | 3 | 7.84 | – | –
COc1cc([C@H]2Oc3c(OC)cc(/C=C/CO)cc3[C@@H]2CO)ccc1O (racemic) | 74.2 | 0.5 | 160 | – | –
COC(=O)/C=C/c1cc(OC)c2c(c1)[C@H](C(=O)OC)[C@@H](c1ccc(O)c(OC)c1)O2 (racemic) | 2.43 | 0.2 | 10.6 | – | –
CC(C)NC(=O)/C=C/c1cc(O)c2c(c1)[C@H](C(=O)NC(C)C)[C@@H](c1ccc(O)c(O)c1)O2 (racemic) | 55.5 | 0.7 | 82.3 | – | –
COc1cc([C@H]2Oc3ccc(Br)cc3[C@@H]2CO)c(Br)cc1O (racemic) | 40.6 | 3.8 | 10.7 | – | –
COc1cc(Br)c([C@H]2Oc3ccc(Br)cc3[C@@H]2CO)cc1OC (racemic) | 21 | 1.8 | 11.4 | – | –
COc1cc([C@H]2Oc3ccc(Cl)cc3[C@@H]2C)cc(Cl)c1O (racemic) | 64.2 | 4.8 | 13.4 | – | –
OC[C@H]1c2ccccc2O[C@@H]1c1ccc(O)cc1 (racemic) | 217 | 1.4 | 158 | – | –
COc1cc([C@H]2Oc3c(OC)cc(/C=C/C(=O)OC(C)C)cc3[C@@H]2C(=O)OC(C)C)ccc1O (racemic) | 10.3 | 2.6 | 3.95 | – | –
CC(C)(C)OC(=O)/C=C/c1cc(F)c2c(c1)[C@H](C(=O)OC(C)(C)C)[C@@H](c1ccc(O)c(F)c1)O2 (racemic) | 9.22 | 4.7 | 1.97 | – | –
CC(C)(C)CC(=O)/C=C/c1cc(O)c2c(c1)[C@H](C(=O)CC(C)(C)C)[C@@H](c1ccc(O)c(O)c1)O2 (racemic) | 2.45 | 0.7 | 3.42 | – | –
COc1cc([C@H]2Oc3ccc(Br)cc3[C@@H]2CO)cc(Br)c1O (racemic) | 45.4 | 3.8 | 12.1 | – | –
COc1cc([C@H]2Oc3ccc(Br)cc3[C@@H]2C)c(Br)cc1O (racemic) | 18.2 | 1.2 | 15 | – | –
CCCCOC(=O)/C=C/c1cc(OC)c2c(c1)[C@H](C(=O)OCCCC)[C@@H](c1ccc(O)c(OC)c1)O2 (racemic) | 8.18 | 2.6 | 3.11 | – | –
COc1cc([C@H]2Oc3c(OC)cc(/C=C/C(=O)NC(C)C)cc3[C@@H]2C(=O)NC(C)C)ccc1O (racemic) | 77.2 | 1.4 | 53.6 | – | –
CC(C)(C)OC(=O)/C=C/c1cc(O)c2c(c1)[C@H](C(=O)OC(C)(C)C)[C@@H](c1ccc(O)c(O)c1)O2 (racemic) | 9.05 | 5.5 | 1.66 | – | –

SMILES | IC50 (L6) [µM] | selectivity ratio [1] | IC50 (Leishmania donovani; [2]) [µM] | Ratio IC50 [1] | IC50 (Leishmania donovani) [µM]
COc1cc([C@H]2Oc3ccc(Br)cc3[C@@H]2C)ccc1O (racemic) | 13.1 | 0.5 | 24.8 | – | –
COc1ccc([C@H]2Oc3ccc(C=O)cc3[C@@H]2C)cc1 (racemic) | 43.8 | 1.4 | 30.5 | – | –
CCOC(=O)/C=C/c1ccc2c(c1)[C@H](C(=O)OCC)[C@@H](c1ccc(O)cc1)O2 (racemic) | 26.3 | 3.5 | 7.45 | – | –
CC(=O)OC[C@H]1c2cc(Br)ccc2O[C@@H]1c1ccc(O)cc1 (racemic) | 55.5 | 4 | 13.7 | – | –
CCOC(=O)/C=C/c1cc(O)c2c(c1)[C@H](C(=O)OCC)[C@@H](c1ccc(O)c(O)c1)O2 (racemic) | 9.99 | 2.6 | 3.87 | – | –
COc1ccc([C@H]2Oc3ccccc3[C@@H]2COC(C)=O)cc1 (racemic) | 43.9 | 0.8 | 58.4 | – | –
COc1cc([C@H]2Oc3c(OC)cc(/C=C/C(=O)NCCO)cc3[C@@H]2C(=O)NCCO)ccc1O (racemic) | 212 | 1 | 212 | – | –
CC(C)CC(=O)/C=C/c1cc(O)c2c(c1)[C@H](C(=O)CC(C)C)[C@@H](c1ccc(O)c(O)c1)O2 (racemic) | 5 | 1.1 | 4.42 | – | –
CC(C)OC(=O)/C=C/c1ccc2c(c1)[C@H](C(=O)OC(C)C)[C@@H](c1ccc(O)cc1)O2 (racemic) | 14.3 | 3.4 | 4.21 | – | –
CC(C)(C)OC(=O)/C=C/c1ccc2c(c1)[C@H](C(=O)OC(C)(C)C)[C@@H](c1ccc(O)cc1)O2 (racemic) | 13.3 | 2.2 | 6.07 | – | –
COc1cc([C@H]2Oc3ccc(Cl)cc3[C@@H]2C)ccc1O (racemic) | 55.4 | 3.4 | 16.1 | – | –
OC[C@H]1c2ccccc2O[C@@H]1c1ccc(O)c(Br)c1 (racemic) | 115 | 2.6 | 43.8 | – | –
CCCCOC(=O)/C=C/c1cc(O)c2c(c1)[C@H](C(=O)OCCCC)[C@@H](c1ccc(O)c(O)c1)O2 (racemic) | 9.34 | 5.6 | 1.66 | – | –
COc1ccc([C@H]2Oc3ccc(Br)cc3[C@@H]2C)cc1Br (racemic) | 39.7 | 1.3 | 29.7 | – | –
OC[C@H]1c2cc(Br)ccc2O[C@@H]1c1ccc(O)c(Br)c1 (racemic) | 64.8 | 3 | 21.8 | – | –
COc1cc([C@H]2Oc3ccc(Br)cc3[C@@H]2C)cc(Br)c1O (racemic) | 44.8 | 2.6 | 17.2 | – | –
CCCNC(=O)/C=C/c1cc(OC)c2c(c1)[C@H](C(=O)NCCC)[C@@H](c1ccc(O)c(OC)c1)O2 (racemic) | 73.8 | 8.3 | 8.88 | – | –
COc1cc([C@H]2Oc3ccccc3[C@@H]2C)ccc1O (racemic) | 84.4 | 1.4 | 59 | – | –
COc1ccc([C@H]2Oc3ccccc3[C@@H]2CO)cc1OC (racemic) | 53.7 | 0.4 | 136 | – | –

SMILES | IC50 (L6) [µM] | selectivity ratio [1] | IC50 (Leishmania donovani; [2]) [µM] | Ratio IC50 [1] | IC50 (Leishmania donovani) [µM]
CCCCCCCCOC(=O)/C=C/c1cc(O)c2c(c1)[C@H](C(=O)OCCCCCCCC)[C@@H](c1ccc(O)c(O)c1)O2 (racemic) | 19.1 | 0.8 | 23.5 | – | –
COc1ccc([C@H]2Oc3ccccc3[C@@H]2C)cc1 (racemic) | 154 | 1.6 | 99.9 | – | –
OC[C@H]1c2cc(Br)ccc2O[C@@H]1c1ccc(O)cc1 (racemic) | 22 | 1.2 | 18.8 | – | –
COc1cc([C@H]2Oc3c(OC)cc(/C=C/C(=O)O)cc3[C@@H]2C(=O)O)ccc1O (racemic) | 259 | 37.6 | 6.89 | – | –
CCOC(=O)/C=C/c1cc(OC)c2c(c1)[C@H](C(=O)OCC)[C@@H](c1ccc(O)c(OC)c1)O2 (racemic) | 4.42 | 0.5 | 9.1 | – | –
COc1cc([C@H]2Oc3ccc(Br)cc3[C@@H]2CO)ccc1O (racemic) | 32.3 | 1.1 | 30.5 | – | –
COc1cc([C@H]2Oc3ccccc3[C@@H]2CO)ccc1O (racemic) | 58 | 0.3 | 185 | – | –
COc1cc([C@H]2Oc3c(OC)cc(/C=C/C(=O)OC(C)(C)C)cc3[C@@H]2C(=O)OC(C)(C)C)ccc1O (racemic) | 11.4 | 5.4 | 2.1 | – | –
CCCCOC(=O)/C=C/c1ccc2c(c1)[C@H](C(=O)OCCCC)[C@@H](c1ccc(O)cc1)O2 (racemic) | 14.3 | 1.3 | 10.8 | – | –
COc1ccc([C@H]2Oc3ccc(Br)cc3[C@@H]2C)cc1 (racemic) | 60.3 | 1.9 | 31.8 | – | –
COc1ccc([C@H]2Oc3ccc(Br)cc3[C@@H]2CO)cc1OC (racemic) | 21.2 | 0.6 | 33.8 | – | –
OC[C@H]1c2ccccc2O[C@@H]1c1ccccc1Br (racemic) | 25.4 | 1.2 | 21.7 | – | –
COc1ccc([C@H]2Oc3ccccc3[C@@H]2CO)cc1 (racemic) | 43.6 | 0.6 | 70.3 | – | –
C=CCOC(=O)/C=C/c1cc(O)c2c(c1)[C@H](C(=O)OCC=C)[C@@H](c1ccc(O)c(O)c1)O2 (racemic) | 6.41 | 1 | 6.32 | – | –
COc1cc([C@H]2Oc3c(OC)cc(/C=C/C(=O)CC(C)C)cc3[C@@H]2C(=O)CC(C)C)ccc1O (racemic) | 5.29 | 1.4 | 3.81 | – | –
COc1ccc([C@H]2Oc3ccc(/C=C/C(C)=O)cc3[C@@H]2C)cc1 (racemic) | 9.35 | 0.5 | 17.4 | – | –
OC[C@H]1c2ccccc2O[C@@H]1c1cc(Br)c(O)c(Br)c1 (racemic) | 109 | 10.8 | 10.1 | – | –
CCCCCCCCCCCCCCCCOP(=O)([O-])OCC[N+](C)(C)C [MILTEFOSINE] | – | – | 0.77 | – | –
